Source: ChEMBL document CHEMBL4422628, “Discovery of first-in-class thiazole-based dual FFA1/PPARδ agonists as potential anti-diabetic agents” (Eur J Med Chem, 2019)

How the values were obtained:
[1] = molecular target: T1, Peroxisome proliferator-activated receptor delta (Homo sapiens, UniProt Q03181); assay: Transactivation of GAL4-fused human PPARdelta LBD expressed in HEK293 cells after 18 hrs by luciferase reporter gene assay; assay type: cell-based
T1 sequence (Q03181 whole entry): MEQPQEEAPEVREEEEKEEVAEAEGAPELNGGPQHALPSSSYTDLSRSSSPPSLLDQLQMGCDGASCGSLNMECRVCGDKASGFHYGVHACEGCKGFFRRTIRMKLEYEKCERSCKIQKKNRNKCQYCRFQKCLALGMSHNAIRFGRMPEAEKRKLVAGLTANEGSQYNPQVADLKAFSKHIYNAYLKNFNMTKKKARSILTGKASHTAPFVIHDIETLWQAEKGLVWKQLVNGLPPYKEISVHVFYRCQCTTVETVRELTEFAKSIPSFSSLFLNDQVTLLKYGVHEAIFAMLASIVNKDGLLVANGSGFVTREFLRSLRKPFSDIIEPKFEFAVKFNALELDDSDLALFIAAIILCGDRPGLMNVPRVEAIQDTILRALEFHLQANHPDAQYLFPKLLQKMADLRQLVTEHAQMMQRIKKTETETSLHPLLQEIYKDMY

[2] = molecular target: T2, Free fatty acid receptor 1 (Homo sapiens, UniProt O14842); assay: Agonist activity at human FFA1 receptor expressed in CHO cells assessed as activity percentage at 10 uM by Fluo 4-AM dye based FLIPR assay relative to control; assay type: cell-based
T2 sequence (O14842 whole entry): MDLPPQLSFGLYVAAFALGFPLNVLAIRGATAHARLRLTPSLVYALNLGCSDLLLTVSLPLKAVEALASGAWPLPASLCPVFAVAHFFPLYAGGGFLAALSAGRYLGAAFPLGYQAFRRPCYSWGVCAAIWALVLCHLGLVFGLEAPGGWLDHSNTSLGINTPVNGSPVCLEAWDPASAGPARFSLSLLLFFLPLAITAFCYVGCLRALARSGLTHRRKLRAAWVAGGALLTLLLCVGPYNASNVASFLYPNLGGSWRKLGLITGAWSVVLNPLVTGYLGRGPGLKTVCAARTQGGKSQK
Summary of the method: (§1)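 hFFA1-expressing CHO cells were loaded for 1 h at 37 °C with buffer containing 2.5 μg/mL Fluo 4-AM, 0.1% fatty acid-free BSA and 2.5 mmol/L probenecid. Compounds were added and calcium flux was read on FLIPR. Activity = (A–B)/(C–B)×100%, where A is the compound response, B the vehicle response and C the 10 μM γ-linolenic acid response.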

[3] = molecular target: T3, Peroxisome proliferator-activated receptor delta (Homo sapiens) (UniProt Q03181); assay: Transactivation of GAL4-fused human PPARdelta LBD expressed in HEK293 cells assessed as activity percentage at 10 uM after 18 hrs by luciferase reporter gene assay relative to control; assay type: cell-based
T3 sequence (whole entry): T1 sequence (Q03181 whole entry)
Summary of the method: (§2)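 HepG2 or HEK293 cells were transfected with pBIND-PPARα, -δ or -γ (GAL4 fusion). Compounds at varying concentrations were incubated for 18 h. Cells were then lysed and firefly and renilla luciferase were read by dual-luciferase assay.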

[4] = molecular target: T2, Free fatty acid receptor 1; assay: Agonist activity at human FFA1 receptor expressed in CHO cells by Fluo 4-AM dye based FLIPR assay; assay type: cell-based; summary of the method: as §1
[5] = Cmax in Sprague-Dawley rat at 3 mg/kg, po by LC-MS/MS analysis; assay type: ADME, organism-based; design: dose 3 mg/kg, route oral; details: in vivo
[6] = molecular target: T4, Peroxisome proliferator-activated receptor gamma (Homo sapiens, UniProt P37231); assay: Transactivation of GAL4-fused human PPARgamma LBD expressed in HEK293 cells after 18 hrs by luciferase reporter gene assay; assay type: cell-based; summary of the method: as §2
T4 sequence (P37231 whole entry): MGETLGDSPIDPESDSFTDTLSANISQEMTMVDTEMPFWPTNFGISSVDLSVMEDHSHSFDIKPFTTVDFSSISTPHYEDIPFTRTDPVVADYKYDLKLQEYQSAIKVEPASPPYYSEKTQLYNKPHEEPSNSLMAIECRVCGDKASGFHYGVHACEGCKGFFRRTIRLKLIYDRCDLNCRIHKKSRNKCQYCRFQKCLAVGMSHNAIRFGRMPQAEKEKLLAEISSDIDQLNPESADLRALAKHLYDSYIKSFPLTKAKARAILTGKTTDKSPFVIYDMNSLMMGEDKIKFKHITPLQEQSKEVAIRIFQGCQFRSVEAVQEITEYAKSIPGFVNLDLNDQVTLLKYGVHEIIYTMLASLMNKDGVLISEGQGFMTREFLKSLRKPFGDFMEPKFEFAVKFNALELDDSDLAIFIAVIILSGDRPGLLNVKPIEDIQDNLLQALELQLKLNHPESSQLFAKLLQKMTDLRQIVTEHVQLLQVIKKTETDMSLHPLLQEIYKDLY

Mus musculus [7] = assay: Antidiabetic activity in ob/ob mouse assessed as reduction in blood glucose AUC (0 to 120 mins) at 100 mg/kg, po administered as single dose pretreated for 30 mins followed by glucose-challenge by glucometric analysis relative to control; assay type: functional; design: scale not given: the % may be the effect or the level left
Summary of the method: (§3)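 Male ob/ob mice (six weeks old on arrival, acclimatized one week) were fasted 12 h and randomized (n = 6/group). Each received a single oral dose in 0.5% carboxymethyl cellulose vehicle, then 3 g/kg oral glucose 30 min later. Blood glucose was measured by glucometer at −30, 0, 15, 30, 60 and 120 min. Glucose AUC0-120min was calculated, mean ± SD.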

Mus musculus [8] = assay: Antidiabetic activity in po dosed ob/ob mouse assessed as reduction in blood glucose AUC (0 to 120 mins) administered as single dose pretreated for 30 mins followed by glucose-challenge by glucometric analysis; assay type: functional, organism-based; summary of the method: as §3
[9] = Half life in Sprague-Dawley rat at 3 mg/kg, po by LC-MS/MS analysis; assay type: ADME, organism-based; details: in vivo
[10] = Clearance in Sprague-Dawley rat at 3 mg/kg, po by LC-MS/MS analysis; assay type: ADME, organism-based; details: in vivo
[11] = AUC (0 to 24 hrs) in Sprague-Dawley rat at 3 mg/kg, po by LC-MS/MS analysis; assay type: ADME, organism-based; design: dose 3 mg/kg, time < 24 hr, route oral; details: in vivo
Mus musculus [12] = assay: Antidiabetic activity in ob/ob mouse assessed as change in blood glucose AUC (0 to 120 mins) at 10 mg/kg, po administered as single dose pretreated for 30 mins followed by glucose-challenge by glucometric analysis relative to control; assay type: functional; summary of the method: as §3
Mus musculus [13] = assay: Antidiabetic activity in ob/ob mouse assessed as reduction in blood glucose AUC (0 to 120 mins) at 30 mg/kg, po administered as single dose pretreated for 30 mins followed by glucose-challenge by glucometric analysis relative to control; assay type: functional; design: scale not given: the % may be the effect or the level left; summary of the method: as §3
[14] = molecular target: T5, Peroxisome proliferator-activated receptor alpha (Homo sapiens, UniProt Q07869); assay: Transactivation of GAL4-fused human PPARalpha LBD expressed in HEK293 cells after 18 hrs by luciferase reporter gene assay; assay type: cell-based; summary of the method: as §2
T5 sequence (Q07869 whole entry): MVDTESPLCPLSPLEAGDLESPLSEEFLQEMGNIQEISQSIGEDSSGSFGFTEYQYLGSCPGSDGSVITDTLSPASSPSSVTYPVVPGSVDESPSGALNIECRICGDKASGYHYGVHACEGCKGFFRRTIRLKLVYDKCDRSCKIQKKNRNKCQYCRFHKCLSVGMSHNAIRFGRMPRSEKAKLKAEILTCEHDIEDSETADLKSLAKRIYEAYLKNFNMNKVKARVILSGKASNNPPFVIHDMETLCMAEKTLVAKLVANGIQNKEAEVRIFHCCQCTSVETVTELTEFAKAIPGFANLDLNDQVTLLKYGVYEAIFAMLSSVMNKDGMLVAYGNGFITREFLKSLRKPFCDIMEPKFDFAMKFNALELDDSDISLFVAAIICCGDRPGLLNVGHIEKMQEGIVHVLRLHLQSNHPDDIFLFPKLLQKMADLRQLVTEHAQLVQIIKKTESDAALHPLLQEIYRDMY

SMILES | EC50 [1] [nM] | Activity [2] [%] | Activity [3] [%] | EC50 [4] [nM] | other results
Cc1sc(-c2ccccc2)nc1CNc1ccc(OCC(=O)O)c(F)c1 | > 10000 | 42 | 12 | > 10000 | –
Cc1nc(-c2ccc(F)cc2)sc1COc1ccc2c(c1)OCC2CC(=O)O (configuration not stated) | 306 | – | – | 79 | –
O=C(O)COc1ccc(OCc2ncc(-c3ccccc3)s2)cc1F | > 10000 | 31 | 23 | > 10000 | –
Cc1nc(-c2ccc(C(F)(F)F)cc2)sc1COc1ccc2c(c1)OCC2CC(=O)O (configuration not stated) | 175 | – | – | 113 | –
[2H]C([2H])(Cc1ccc(OCc2sc(-c3ccc(C(F)(F)F)cc3)nc2C)cc1)C(=O)O | 376 | – | – | 325 | –
Cc1cc(OCc2csc(-c3ccccc3)n2)ccc1OCC(=O)O | > 10000 | 5 | 35 | > 10000 | –
Cc1nc(-c2ccc(F)cc2)sc1COc1ccc(OCC(=O)O)c(F)c1 | 729 | – | – | 112 | –
Cc1nc(-c2ccc(C(F)(F)F)cc2)sc1COc1ccc2c(c1)OC[C@H]2CC(=O)O | 102 | – | – | 68 | Cmax [5]: 9450 ng/mL; EC50 [6]: > 10000 nM; Activity (Mus musculus [7]): 10.9%; Activity (Mus musculus [8]): Dose-dependent effect; half-life [9]: 4.31 h; CL/F [10]: 0.279 mL/min/kg; AUC(0-t) at 24 h [11]: 95600 ng·h/mL; Activity (Mus musculus [12]): 1.1%; Activity (Mus musculus [13]): 6.1%; EC50 [14]: > 10000 nM
Cc1cc(OCc2sc(-c3ccccc3)nc2C)ccc1OCC(=O)O | 1650 | 13 | – | > 10000 | –
Cc1cc(OCc2sc(-c3ccc(C(F)(F)F)cc3)nc2C)ccc1OCC(=O)O | 315 | – | – | > 10000 | –
[2H]C([2H])(Cc1ccc(OCc2sc(-c3ccc(F)cc3)nc2C)cc1)C(=O)O | 529 | – | – | 251 | –
O=C(O)COc1ccc(OCc2csc(-c3ccccc3)n2)cc1F | > 10000 | 23 | 20 | > 10000 | –
Cc1cc(OCc2nnc(-c3ccccc3)s2)ccc1OCC(=O)O | > 10000 | 1 | 9 | > 10000 | –
COc1ccc(-c2nc(C)c(COc3ccc4c(c3)OCC4CC(=O)O)s2)cc1 (configuration not stated) | 920 | – | – | 156 | –
Cc1nc(-c2ccc(F)cc2)sc1COc1ccc(S(=O)(=O)CC(=O)O)cc1 | > 10000 | – | – | 253 | –
O=C(O)COc1ccc(OCc2nnc(-c3ccccc3)s2)cc1F | > 10000 | 19 | 4 | > 10000 | –

SMILES | EC50 [1] [nM] | Activity [2] [%] | Activity [3] [%] | EC50 [4] [nM] | other results
Cc1nc(-c2ccccc2)oc1COc1ccc(OCC(=O)O)c(F)c1 | 2660 | – | – | 1350 | –
Cc1nc(-c2ccccc2)sc1COc1ccc(OCC(=O)O)c(F)c1 | 1320 | – | – | 374 | –
Cc1nc(-c2ccccc2)sc1COc1ccc(S(=O)(=O)CC(=O)O)cc1 | > 10000 | – | – | 370 | –
Cc1cc(OCc2ncc(-c3ccccc3)o2)ccc1OCC(=O)O | > 10000 | 2 | 12 | > 10000 | –
Cc1ccc(-c2nc(C)c(COc3ccc(OCC(=O)O)c(F)c3)s2)cc1 | 564 | – | – | 156 | –
Cc1nc(-c2ccc(C(F)(F)F)cc2)sc1COc1ccc(OCC(=O)O)c(F)c1 | 436 | – | – | 149 | –
Cc1nc(-c2ccccc2)sc1COc1ccc2c(c1)OCC2CC(=O)O (configuration not stated) | 863 | – | – | 102 | –
Cc1nc(-c2ccc(Cl)cc2)sc1COc1ccc2c(c1)OCC2CC(=O)O (configuration not stated) | 264 | – | – | 105 | –
Cc1ccc(-c2nc(C)c(COc3ccc4c(c3)OCC4CC(=O)O)s2)cc1 (configuration not stated) | 218 | – | – | 94 | –
O=C(O)COc1ccc(OCc2nnc(-c3ccccc3)o2)cc1F | > 10000 | 6 | 3 | > 10000 | –
Cc1sc(-c2ccccc2)nc1COc1ccc(OCC(=O)O)c(F)c1 | > 10000 | 37 | 31 | > 10000 | –
Cc1cccc(-c2nc(C)c(COc3ccc(OCC(=O)O)c(F)c3)s2)c1 | 1160 | – | – | 247 | –
O=C(O)COc1ccc(OCc2nc(-c3ccccc3)cs2)cc1F | > 10000 | 15 | 11 | > 10000 | –
Cc1nc(-c2cccc(F)c2)sc1COc1ccc(OCC(=O)O)c(F)c1 | 780 | – | – | 185 | –
[2H]C([2H])(Cc1ccc(OCc2sc(-c3ccccc3)nc2C)cc1)C(=O)O | 972 | – | – | 590 | –
O=C(O)COc1ccc(OCc2ncc(-c3ccccc3)o2)cc1F | > 10000 | 2 | 8 | > 10000 | –
